# Source: ChEMBL document CHEMBL5058577, “EUbOPEN Chemogenomics Library 2 (Multiplex)” (2022)
# Test system: Fibroblast
# Assay: Multiplex assay against human fibroblast
# Format: toxicity, cell-based
# Summary of the method: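 Live cells carried four stains from seeding: Hoechst33342, BioTracker Green Microtubule Cytoskeleton Dye, MitoTracker Red and Annexin V Alexa Fluor 680. They were imaged on a CQ1 microscope at 37°C and 5% CO2 after compound addition. Using CellPathfinder machine-learning gating, cells were split into Hoechst high-intensity objects or normal cells, normal cells into healthy, pyknosed or fragmented nuclei, and pyknosed cells into mitotic or apoptotic; tubulin, mitochondrial-mass and membrane-permeability phenotypes are per cents of healthy-nucleus cells.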
# [1] = 12 h, 1 µM, compound concentration 1 uM, replicate 1
# [2] = 12 h, 1 µM, compound concentration 1 uM, replicate 2
# [3] = 12 h, 10 µM, compound concentration 10 uM, replicate 1
# [4] = 12 h, 10 µM, compound concentration 10 uM, replicate 2
# [5] = 24 h, 1 µM, compound concentration 1 uM, replicate 1
# [6] = 24 h, 1 µM, compound concentration 1 uM, replicate 2
# [7] = 24 h, 10 µM, compound concentration 10 uM, replicate 1
# [8] = 24 h, 10 µM, compound concentration 10 uM, replicate 2
# [9] = 48 h, 1 µM, compound concentration 1 uM, replicate 1
# [10] = 48 h, 1 µM, compound concentration 1 uM, replicate 2
# [11] = 48 h, 10 µM, compound concentration 10 uM, replicate 1
# [12] = 48 h, 10 µM, compound concentration 10 uM, replicate 2
compound,measurement,setting,value
CCn1c(-c2nc3cc(C(=O)N4CCCC(N)C4)ccc3n2C)cc2ccccc21.Cl (stereo unspecified),Population Apoptotic (%),[1],63%
same,Population Fragmented Nuclei (%),[1],17%
same,Population Healthy Nuclei (%),[1],67%
same,Population Hoechst High Intensity Objects (%),[1],3%
same,Population Membrane Permeable-Phenotype (%),[1],0%
same,Population Mitochondria Different-Phenotype (%),[1],4%
same,Population Mitotic Cells (%),[1],36%
same,Population Normal (%),[1],96%
same,Population Pyknosed Nuclei (%),[1],15%
same,Population Tubulin-Different-Phenotype (%),[1],27%
same,Total Cell Count,[1],128
same,Population Apoptotic (%),[2],32%
same,Population Fragmented Nuclei (%),[2],21%
same,Population Healthy Nuclei (%),[2],54%
same,Population Hoechst High Intensity Objects (%),[2],5%
same,Population Membrane Permeable-Phenotype (%),[2],2%
same,Population Mitochondria Different-Phenotype (%),[2],17%
same,Population Mitotic Cells (%),[2],67%
same,Population Normal (%),[2],94%
same,Population Pyknosed Nuclei (%),[2],23%
same,Population Tubulin-Different-Phenotype (%),[2],41%
same,Total Cell Count,[2],167
same,Population Apoptotic (%),[3],41%
same,Population Fragmented Nuclei (%),[3],22%
same,Population Healthy Nuclei (%),[3],63%
same,Population Hoechst High Intensity Objects (%),[3],1%
same,Population Membrane Permeable-Phenotype (%),[3],0%
same,Population Mitochondria Different-Phenotype (%),[3],18%
same,Population Mitotic Cells (%),[3],58%
same,Population Normal (%),[3],98%
same,Population Pyknosed Nuclei (%),[3],14%
same,Population Tubulin-Different-Phenotype (%),[3],69%
same,Total Cell Count,[3],221
same,Population Apoptotic (%),[4],38%
same,Population Fragmented Nuclei (%),[4],32%
same,Population Healthy Nuclei (%),[4],37%
same,Population Hoechst High Intensity Objects (%),[4],3%
same,Population Mitochondria Different-Phenotype (%),[4],19%
same,Population Mitotic Cells (%),[4],61%
same,Population Normal (%),[4],96%
same,Population Pyknosed Nuclei (%),[4],29%
same,Population Tubulin-Different-Phenotype (%),[4],80%
same,Total Cell Count,[4],186
same,Population Apoptotic (%),[5],50%
same,Population Fragmented Nuclei (%),[5],22%
same,Population Healthy Nuclei (%),[5],68%
same,Population Hoechst High Intensity Objects (%),[5],0%
same,Population Membrane Permeable-Phenotype (%),[5],0%
same,Population Mitochondria Different-Phenotype (%),[5],5%
same,Population Mitotic Cells (%),[5],50%
same,Population Normal (%),[5],99%
same,Population Pyknosed Nuclei (%),[5],9%
same,Population Tubulin-Different-Phenotype (%),[5],30%
same,Total Cell Count,[5],127
same,Population Apoptotic (%),[6],55%
same,Population Fragmented Nuclei (%),[6],27%
same,Population Healthy Nuclei (%),[6],54%
same,Population Hoechst High Intensity Objects (%),[6],9%
same,Population Membrane Permeable-Phenotype (%),[6],3%
same,Population Mitochondria Different-Phenotype (%),[6],20%
same,Population Mitotic Cells (%),[6],44%
same,Population Normal (%),[6],90%
same,Population Pyknosed Nuclei (%),[6],17%
same,Population Tubulin-Different-Phenotype (%),[6],41%
same,Total Cell Count,[6],184
same,Population Apoptotic (%),[7],70%
same,Population Fragmented Nuclei (%),[7],22%
same,Population Healthy Nuclei (%),[7],66%
same,Population Hoechst High Intensity Objects (%),[7],3%
same,Population Membrane Permeable-Phenotype (%),[7],0%
same,Population Mitochondria Different-Phenotype (%),[7],22%
same,Population Mitotic Cells (%),[7],29%
same,Population Normal (%),[7],96%
same,Population Pyknosed Nuclei (%),[7],10%
same,Population Tubulin-Different-Phenotype (%),[7],76%
same,Total Cell Count,[7],231
same,Population Apoptotic (%),[8],59%
same,Population Fragmented Nuclei (%),[8],30%
same,Population Healthy Nuclei (%),[8],46%
same,Population Hoechst High Intensity Objects (%),[8],4%
same,Population Membrane Permeable-Phenotype (%),[8],2%
same,Population Mitochondria Different-Phenotype (%),[8],32%
same,Population Mitotic Cells (%),[8],40%
same,Population Normal (%),[8],95%
same,Population Pyknosed Nuclei (%),[8],23%
same,Population Tubulin-Different-Phenotype (%),[8],82%
same,Total Cell Count,[8],189
same,Population Apoptotic (%),[9],66%
same,Population Fragmented Nuclei (%),[9],23%
same,Population Healthy Nuclei (%),[9],67%
same,Population Hoechst High Intensity Objects (%),[9],2%
same,Population Membrane Permeable-Phenotype (%),[9],1%
same,Population Mitochondria Different-Phenotype (%),[9],3%
same,Population Mitotic Cells (%),[9],33%
same,Population Normal (%),[9],97%
same,Population Pyknosed Nuclei (%),[9],8%
same,Population Tubulin-Different-Phenotype (%),[9],29%
same,Total Cell Count,[9],137
same,Population Apoptotic (%),[10],51%
same,Population Fragmented Nuclei (%),[10],32%
same,Population Healthy Nuclei (%),[10],51%
same,Population Hoechst High Intensity Objects (%),[10],5%
same,Population Membrane Permeable-Phenotype (%),[10],2%
same,Population Mitochondria Different-Phenotype (%),[10],23%
same,Population Mitotic Cells (%),[10],48%
same,Population Normal (%),[10],94%
same,Population Pyknosed Nuclei (%),[10],15%
same,Population Tubulin-Different-Phenotype (%),[10],49%
same,Total Cell Count,[10],193
same,Population Apoptotic (%),[11],83%
same,Population Fragmented Nuclei (%),[11],19%
same,Population Healthy Nuclei (%),[11],72%
same,Population Hoechst High Intensity Objects (%),[11],3%
same,Population Membrane Permeable-Phenotype (%),[11],0%
same,Population Mitochondria Different-Phenotype (%),[11],22%
same,Population Mitotic Cells (%),[11],16%
same,Population Normal (%),[11],96%
same,Population Pyknosed Nuclei (%),[11],8%
same,Population Tubulin-Different-Phenotype (%),[11],85%
same,Total Cell Count,[11],232
same,Population Apoptotic (%),[12],60%
same,Population Fragmented Nuclei (%),[12],33%
same,Population Healthy Nuclei (%),[12],57%
same,Population Mitochondria Different-Phenotype (%),[12],16%
same,Population Mitotic Cells (%),[12],40%
same,Total Cell Count,[12],231
